Assay outcomes from PubChem BioAssay.
Most compounds without a hit are left out; they make up all but 4.8% or so of the library.
UPR CHOP act: activators of apoptotic arm of unfolded protein response (CHOP); CHO-CHOP luciferase reporter, UPR activation, luminescence; percent of tunicamycin response over DMSO baseline; activation, % at 10 µM; hit rate 0.34% among 330,000; AID 449763;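 active means at 10 µM dose, activation of 40% or more, normalized to positive control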
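Test system: CHO CHOP reporter cells. Input: 500 CHO-CHOP cells per well. Medium: F12 with 10% FBS. Technique: luciferase luminescence. Measure: percent activation relative to tunicamycin control. Dosing: 10 µM compound, 0.5% DMSO. Timing: 16-18 h cell attachment, then 6 h compound exposure, 37 °C.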
SKKanGAS inh: SKKanGAS growth inhibition; inhibition, % at 7.5 µM; hit rate 1.3% among 300,000; AID 1662; S. pyogenes SKKanGAS, kanamycin growth, BacTiter-Glo, 6 h;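 active means mean replicate score, as percent of positive control median, at least 50; inconclusive means mean below 50 but one replicate at or above 50; inactive means mean and every replicate below 50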;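 further: strain carries kanamycin resistance gene driven by streptokinase promoter and grows in 40 µg/ml kanamycin; loss of luminescence reflects streptokinase promoter inhibition or plain growth inhibition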
Mdm2 MdmX PPI: inhibitors of human Mdm2/MdmX interaction; SaOS-2 split-luciferase Mdm2/MdmX complementation, luminescence; inhibition, % at 8 µM; hit rate 3% among 330,000; AID 485346;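 active means inhibition of at least 50% at 8 µM in the primary screen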
CSC inhib: cancer stem cell inhibition | inhibition, % at 7.5 µM | hit rate 1.1% among 300,000 | cancer stem cell-like cells viability, luminescence; in the data active means inhibition above about 75%; inconclusive means no clear call, values can overlap the other calls; tested in HMLE shEcad cells
UPR XBP1 act: activators of adaptive arm of unfolded protein response (XBP1); activation, % at 20 µM; CHO-XBP1 luciferase reporter, IRE1-XBP1 UPR activation, luminescence; percent of tunicamycin response, DMSO as zero; hit rate 0.33% among 330,000; AID 463104;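 active means versus positive control, 20 µM dose yields 30% or more activation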
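Assay system: CHO-XBP1 luciferase reporter cells; Schedule: 6 h treatment, 37 °C; Detection: glow luminescence from Steady-Glo reagent; Benchmarks: high control tunicamycin 10 µg/mL final, low control DMSO vehicle only.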
Beta cell apopt: blocks beta cell apoptosis. protection from apoptosis, % (concentration not given with the values). INS-1E cytokine-induced death, ATP luminescence, 48 h; percent of positive-control rescue, neutral wells zero. AID 435005. hit rate 0.8% among 300,000;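 active means Every replicate reaches about 75%, or at least half do and their mean reaches it too, limit read from the data; inconclusive means At least half of replicates reach the limit but their mean does not; inactive means Under half of replicates reach the limit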;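 further: higher means more ATP so stronger rescue from cytokine killing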
Large screens that a line does not name were inactive.

CC(OC(=O)c1ccc(Cl)cc1)C(=O)NCC1CCCCC1 (stereo not given)	none (no result: SKKanGAS inh, CSC inhib)
COc1ccc(-c2csc(NC(C)=O)n2)cc1OC	none
O=C(CN1C(=O)S/C(=C\c2ccccc2F)C1=O)NC1C=CS(=O)(=O)C1 (stereo not given)	none
O=C(NCc1ccccc1Br)c1ccc2c(c1)OCCO2	none (no result: CSC inhib, Beta cell apopt)
FC(F)(F)c1cc(N2CCN(Cc3ccccc3)CC2)c2ccccc2n1	SKKanGAS inh 50
CCOC(=O)C1CCN(C(=O)c2ccc3c(c2)NC(=O)/C(=C\c2ccc(C)cc2)S3)CC1	SKKanGAS inh 69.0
CSc1ccc(S(=O)(=O)NCC(=O)OCC(=O)N(C)Cc2ccccc2)cc1[N+](=O)[O-]	none
CCOc1cccc(-c2nnc3sc(C4CCCCC4)nn23)c1	none
COc1ccc(/C=N/NC(=O)c2cc(C34CC5CC(CC(C5)C3)C4)[nH]n2)cc1O	CSC inhib 97
Cc1nc(SCC(=O)Nc2nnc(C(C)C)s2)n[nH]1	none
CCOC(=O)c1c(CN2CCN(CCO)CC2)n(-c2ccccc2)c2cc(Br)c(O)cc12	none
CCCCCCCCCCCC(=O)c1c(O)cccc1O	SKKanGAS inh 103.2
C[C@@H]1NC(=O)N(CCCn2ccnc2)C1=O	none
Cc1cc(/C=C2\SC(=O)N(C)C2=O)c(C)n1-c1ccc(S(N)(=O)=O)cc1	none
Cc1cc(C)c(S(=O)(=O)NCc2nc3nc(C)cc(C)n3n2)c(C)c1	none
O=C(Nc1cc(C(F)(F)F)ccc1N1CCCCC1)c1ccc(Br)o1	CSC inhib 82
Cc1ccc2nc(N/C(=N/S(=O)(=O)c3ccc(F)cc3)c3ccccc3)sc2c1	SKKanGAS inh 51
CCc1ccc(N(CC(=O)NC2CCCC2)C(=O)CCC(=O)Nc2ccccn2)cc1	none
NS(=O)(=O)c1ccc(NNC(=O)c2sccc2Cl)cc1	none
CCOc1ccccc1N1CCN(C(=O)c2cn(CC3CCCCC3)nn2)CC1	none
Cc1cc(C)c(S(=O)(=O)N2CCOC2CNC(=O)C(=O)NCc2ccncc2)c(C)c1 (stereo not given)	none (no result: CSC inhib)
N=C1/C(=C/c2ccc(-c3cccc(C(=O)O)c3)o2)C(=O)N=C2SC=C(c3ccccc3)N12	SKKanGAS inh 78.8
COc1ccc(NC(=O)CSc2nnc(-c3cccc(O)c3)o2)cc1	none (no result: CSC inhib)
CCn1c(=O)c(C(=O)NCc2ccccc2OC)c(O)c2ccccc21	CSC inhib 76
N#CC1=C(N)Oc2cc3ccccc3cc2C1c1cccnc1 (stereo not given)	none
CCOc1ccc(CCNC(=O)COC(=O)CSc2ccc(C)cc2)cc1OCC	none (no result: SKKanGAS inh, CSC inhib, Beta cell apopt)
Cc1ccc(C(=O)CC(=O)COc2ccc(Cl)cc2)cc1	SKKanGAS inh 64
COc1ccccc1NC(=O)c1c(Nc2ccccc2F)sc(C(=O)Nc2cccc(Cl)c2)c1N	CSC inhib 83.1
O=C(O)C1C2CCC(O2)C1C(=O)Nc1cccc(Cl)c1 (stereo not given)	none
O=C(O)c1cn(C2CC2)c2cc(N3CCN(S(=O)(=O)c4ccc5c(c4)OCCO5)CC3)c(F)cc2c1=O	SKKanGAS inh 121.1
CC(C(Sc1ccccc1N)c1ccccc1)[N+](=O)[O-] (stereo not given)	CSC inhib 93.8
COc1ccc(C(=O)NC(=S)NNC(=O)c2ccc(NC(C)=O)cc2)cc1Br	SKKanGAS inh 70.2
